≈ marks a conversion by molar mass, not a printed value.
What was measured:
[1] = Cytotoxicity against rhesus monkey FRhK4 cells assessed as reduction in cell viability incubated for 48 hrs by MTT assay; format: cell-based, Macaca mulatta
How it was run: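 FRhK-4 cells (DMEM, 10% FBS) were seeded at 5 X 10^3 cells/well and grown 24 h. They were exposed to compound at 7.8–1000 µg/mL for 48 h at 37 °C in 5% CO2. MTT (5 mg/mL) was added for 4 h, then DMSO for 30 min, and OD540 read. CC50 was derived from the mean of three ODs versus untreated cells.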

[2] = Therapeutic index, ratio of CC50 of rhesus monkey FRhK cells to IC50 for antiviral activity against Hepatitis A virus infected in rhesus monkey FRhK4 cells assessed as inhibition in viral replication using cells pre-infected with virus before compound exposure for 72 hrs by MTT assay; format: toxicity, cell-based; conditions: read-out: Ratio CC50/IC50
How it was run: (§1)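 FRhK-4 monolayers were infected with HAV for 1 h. Unbound virus was removed and replaced with medium containing non-toxic compound concentrations, then incubated 72 h at 37 °C in 5% CO2. MTT OD540 was read in triplicate alongside virus-infected and cell-only controls to give IC50. TI = CC50/IC50.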

[3] = Therapeutic index, ratio of CC50 of rhesus monkey FRhK cells to IC50 of antiviral activity against Hepatitis A virus infected in rhesus monkey FRhK4 cells; format: toxicity, cell-based; conditions: read-out: Ratio CC50/IC50
How it was run: (§2)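 Virucidal format: HAV (10^6 […] TCID50/0.1 ml) was mixed with an equal volume of non-toxic compound concentrations for 1 h at 37 °C. The mixture was added to FRhK-4 monolayers for 1 h, then replaced with medium for 72 h. MTT OD540 was read in triplicate with virus and cell controls to give IC50. TI = CC50/IC50.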

Hepatovirus A [4] = assay: Antiviral activity against Hepatitis A virus infected in rhesus monkey FRhK4 cells assessed as inhibition in viral adsorption using cells pre-incubated with compound for 24 hrs before viral infection for 1 hr by MTT assay; format: functional, organism-based; conditions: FRhK-4
How it was run: (§3)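 FRhK-4 monolayers in 24-well plates were exposed to non-toxic compound concentrations for 24 h at 37 °C in 5% CO2. Compound was then removed and HAV added for 1 h, after which the inoculum was replaced with medium for 72 h. MTT OD540 was read in triplicate alongside virus-infected and cell-only controls to give IC50. TI = CC50/IC50.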

Hepatovirus A [5] = assay: Antiviral activity against Hepatitis A virus infected in rhesus monkey FRhK4 cells assessed as inhibition in viral replication using cells pre-infected with virus before compound exposure for 72 hrs by MTT assay; format: functional, organism-based; conditions: FRhK-4, 72 h; how it was run: as §1
[6] = Therapeutic index, ratio of CC50 of rhesus monkey FRhK cells to IC50 of antiviral activity against Hepatitis A virus infected in rhesus monkey FRhK4 cells assessed as inhibition in viral adsorption using cells pre-incubated with compound for 24 hrs before viral infection for 1 hr by MTT assay; format: toxicity, cell-based; conditions: read-out: Ratio CC50/IC50; how it was run: as §3
Hepatovirus A [7] = assay: Antiviral activity against Hepatitis A virus infected in rhesus monkey FRhK4 cells assessed as reduction in virus-induced cytopathic effect incubated for 72 hrs by MTT assay; format: functional, organism-based; conditions: FRhK-4, 72 h; how it was run: as §2

SMILES: CCn1c(COc2ccc3c(-c4ccccc4)cc(=O)oc3c2)nnc1SCCN1CCOCC1
- CC50 at 48 h [1]: 942 µg/mL (≈ 1910 µM)
- selectivity ratio at 72 h [2]: 70
- selectivity ratio [3]: 20
- IC50 (Hepatovirus A [4]): 1180 µg/mL (≈ 2390 µM)
- IC50 (Hepatovirus A [5]): 13.4 µg/mL (≈ 27.2 µM)
- selectivity ratio at 1 h [6]: 0.8
- IC50 (Hepatovirus A [7]): 47 µg/mL (≈ 95.4 µM)

SMILES: O=C(COc1ccc2c(-c3ccccc3)cc(=O)oc2c1)N/N=C1/C(=O)Nc2ccc(Cl)cc21
- CC50 at 48 h [1]: 549 µg/mL (≈ 1160 µM)
- selectivity ratio at 72 h [2]: 0.1
- selectivity ratio [3]: 0.7
- IC50 (Hepatovirus A [4]): 1100 µg/mL (≈ 2320 µM)
- IC50 (Hepatovirus A [5]): 5490 µg/mL (≈ 11600 µM)
- selectivity ratio at 1 h [6]: 0.5
- IC50 (Hepatovirus A [7]): 784 µg/mL (≈ 1660 µM)

SMILES: CN(C)CCSc1nnc(COc2ccc3c(-c4ccccc4)cc(=O)oc3c2)o1
- CC50 at 48 h [1]: 897 µg/mL (≈ 2120 µM)
- selectivity ratio at 72 h [2]: 25
- selectivity ratio [3]: 20
- IC50 (Hepatovirus A [4]): 112 µg/mL (≈ 264 µM)
- IC50 (Hepatovirus A [5]): 35.8 µg/mL (≈ 84.5 µM)
- selectivity ratio at 1 h [6]: 8
- IC50 (Hepatovirus A [7]): 44.8 µg/mL (≈ 106 µM)

SMILES: Nc1nc2c(ncn2COCCO)c(=O)[nH]1 [ACYCLOVIR]
- CC50 at 48 h [1]: > 1000 µg/mL
- selectivity ratio at 72 h [2]: 93
- selectivity ratio [3]: 80
- IC50 (Hepatovirus A [4]): 33.5 µg/mL (≈ 149 µM)
- IC50 (Hepatovirus A [5]): 30.6 µg/mL (≈ 136 µM)
- selectivity ratio at 1 h [6]: 85
- IC50 (Hepatovirus A [7]): 35.6 µg/mL (≈ 158 µM)

SMILES: O=c1cc(-c2ccccc2)c2ccc(OCc3nnc(SCCN4CCOCC4)o3)cc2o1
- CC50 at 48 h [1]: 249 µg/mL (≈ 535 µM)
- selectivity ratio at 72 h [2]: 0.4
- selectivity ratio [3]: 25
- IC50 (Hepatovirus A [4]): 9.9 µg/mL (≈ 21.3 µM)
- IC50 (Hepatovirus A [5]): 622 µg/mL (≈ 1340 µM)
- selectivity ratio at 1 h [6]: 25
- IC50 (Hepatovirus A [7]): 9.9 µg/mL (≈ 21.3 µM)

SMILES: NNC(=O)COc1ccc2c(-c3ccccc3)cc(=O)oc2c1
- CC50 at 48 h [1]: 785 µg/mL (≈ 2530 µM)
- selectivity ratio at 72 h [2]: 0.7
- selectivity ratio [3]: 0.2
- IC50 (Hepatovirus A [4]): 112 µg/mL (≈ 361 µM)
- IC50 (Hepatovirus A [5]): 1120 µg/mL (≈ 3610 µM)
- selectivity ratio at 1 h [6]: 7
- IC50 (Hepatovirus A [7]): 3920 µg/mL (≈ 12600 µM)

SMILES: Cn1c(COc2ccc3c(-c4ccccc4)cc(=O)oc3c2)n[nH]c1=S
- CC50 at 48 h [1]: 648 µg/mL (≈ 1770 µM)
- selectivity ratio at 72 h [2]: 48
- selectivity ratio [3]: 57
- IC50 (Hepatovirus A [4]): 1300 µg/mL (≈ 3550 µM)
- IC50 (Hepatovirus A [5]): 13.5 µg/mL (≈ 36.9 µM)
- selectivity ratio at 1 h [6]: 0.5
- IC50 (Hepatovirus A [7]): 11.3 µg/mL (≈ 30.9 µM)

SMILES: C/C(=N\NC(=O)COc1ccc2c(-c3ccccc3)cc(=O)oc2c1)c1ccccc1
- CC50 at 48 h [1]: 438 µg/mL (≈ 1060 µM)
- selectivity ratio at 72 h [2]: 0.6
- selectivity ratio [3]: 4
- IC50 (Hepatovirus A [4]): 219 µg/mL (≈ 531 µM)
- IC50 (Hepatovirus A [5]): 730 µg/mL (≈ 1770 µM)
- selectivity ratio at 1 h [6]: 2
- IC50 (Hepatovirus A [7]): 110 µg/mL (≈ 265 µM)

SMILES: CCN(CC)CCSc1nnc(COc2ccc3c(-c4ccccc4)cc(=O)oc3c2)o1
- CC50 at 48 h [1]: 245 µg/mL (≈ 543 µM)
- selectivity ratio at 72 h [2]: 32
- selectivity ratio [3]: 3
- IC50 (Hepatovirus A [4]): 3.18 µg/mL (≈ 7.04 µM)
- IC50 (Hepatovirus A [5]): 7.65 µg/mL (≈ 16.9 µM)
- selectivity ratio at 1 h [6]: 77
- IC50 (Hepatovirus A [7]): 81.6 µg/mL (≈ 181 µM)

SMILES: CCNc1nnc(COc2ccc3c(-c4ccccc4)cc(=O)oc3c2)s1
- CC50 at 48 h [1]: 129 µg/mL (≈ 340 µM)
- selectivity ratio at 72 h [2]: 5
- selectivity ratio [3]: 2
- IC50 (Hepatovirus A [4]): 18.4 µg/mL (≈ 48.5 µM)
- IC50 (Hepatovirus A [5]): 25.8 µg/mL (≈ 68 µM)
- selectivity ratio at 1 h [6]: 7
- IC50 (Hepatovirus A [7]): 64.5 µg/mL (≈ 170 µM)

SMILES: O=C(COc1ccc2c(-c3ccccc3)cc(=O)oc2c1)N/N=C1/C(=O)Nc2ccc(Br)cc21
- CC50 at 48 h [1]: 951 µg/mL (≈ 1830 µM)
- selectivity ratio at 72 h [2]: 52
- selectivity ratio [3]: 73
- IC50 (Hepatovirus A [4]): 21.6 µg/mL (≈ 41.7 µM)
- IC50 (Hepatovirus A [5]): 18.3 µg/mL (≈ 35.3 µM)
- selectivity ratio at 1 h [6]: 44
- IC50 (Hepatovirus A [7]): 13 µg/mL (≈ 25.1 µM)

SMILES: Cc1cc(C)n(C(=O)COc2ccc3c(-c4ccccc4)cc(=O)oc3c2)n1
- CC50 at 48 h [1]: 753 µg/mL (≈ 2010 µM)
- selectivity ratio at 72 h [2]: 17
- selectivity ratio [3]: 20
- IC50 (Hepatovirus A [4]): 83.6 µg/mL (≈ 223 µM)
- IC50 (Hepatovirus A [5]): 44.3 µg/mL (≈ 118 µM)
- selectivity ratio at 1 h [6]: 9
- IC50 (Hepatovirus A [7]): 37.6 µg/mL (≈ 100 µM)

SMILES: CNC(=S)NNC(=O)COc1ccc2c(-c3ccccc3)cc(=O)oc2c1
- CC50 at 48 h [1]: 951 µg/mL (≈ 2480 µM)
- selectivity ratio at 72 h [2]: 15
- selectivity ratio [3]: 4
- IC50 (Hepatovirus A [4]): 11.9 µg/mL (≈ 31 µM)
- IC50 (Hepatovirus A [5]): 63.4 µg/mL (≈ 165 µM)
- selectivity ratio at 1 h [6]: 80
- IC50 (Hepatovirus A [7]): 238 µg/mL (≈ 620 µM)

SMILES: O=c1cc(-c2ccccc2)c2ccc(O)cc2o1
- CC50 at 48 h [1]: 340 µg/mL (≈ 1430 µM)
- selectivity ratio at 72 h [2]: 8
- selectivity ratio [3]: 70.8
- IC50 (Hepatovirus A [4]): 1130 µg/mL (≈ 4760 µM)
- IC50 (Hepatovirus A [5]): 42.5 µg/mL (≈ 178 µM)
- selectivity ratio at 1 h [6]: 0.3
- IC50 (Hepatovirus A [7]): 4.8 µg/mL (≈ 20.1 µM)

SMILES: CNc1nnc(COc2ccc3c(-c4ccccc4)cc(=O)oc3c2)s1
- CC50 at 48 h [1]: 435 µg/mL (≈ 1190 µM)
- selectivity ratio at 72 h [2]: 3
- selectivity ratio [3]: 0.2
- IC50 (Hepatovirus A [4]): 544 µg/mL (≈ 1490 µM)
- IC50 (Hepatovirus A [5]): 145 µg/mL (≈ 397 µM)
- selectivity ratio at 1 h [6]: 0.8
- IC50 (Hepatovirus A [7]): 2180 µg/mL (≈ 5950 µM)

SMILES: O=C(COc1ccc2c(-c3ccccc3)cc(=O)oc2c1)N/N=C1/C(=O)Nc2ccccc21
- CC50 at 48 h [1]: 483 µg/mL (≈ 1100 µM)
- selectivity ratio at 72 h [2]: 4
- selectivity ratio [3]: 6
- IC50 (Hepatovirus A [4]): 242 µg/mL (≈ 550 µM)
- IC50 (Hepatovirus A [5]): 121 µg/mL (≈ 275 µM)
- selectivity ratio at 1 h [6]: 2
- IC50 (Hepatovirus A [7]): 80.5 µg/mL (≈ 183 µM)

SMILES: CCn1c(COc2ccc3c(-c4ccccc4)cc(=O)oc3c2)n[nH]c1=S
- CC50 at 48 h [1]: 597 µg/mL (≈ 1570 µM)
- selectivity ratio at 72 h [2]: 7
- selectivity ratio [3]: 46
- IC50 (Hepatovirus A [4]): 49.7 µg/mL (≈ 131 µM)
- IC50 (Hepatovirus A [5]): 82.7 µg/mL (≈ 218 µM)
- selectivity ratio at 1 h [6]: 12
- IC50 (Hepatovirus A [7]): 12.9 µg/mL (≈ 34 µM)

SMILES: O=c1cc(-c2ccccc2)c2ccc(OCc3n[nH]c(=S)o3)cc2o1
- CC50 at 48 h [1]: 367 µg/mL (≈ 1040 µM)
- selectivity ratio at 72 h [2]: 50
- selectivity ratio [3]: 78
- IC50 (Hepatovirus A [4]): 184 µg/mL (≈ 521 µM)
- IC50 (Hepatovirus A [5]): 7.34 µg/mL (≈ 20.8 µM)
- selectivity ratio at 1 h [6]: 2
- IC50 (Hepatovirus A [7]): 4.7 µg/mL (≈ 13.3 µM)

SMILES: CCOC(=O)COc1ccc2c(-c3ccccc3)cc(=O)oc2c1
- CC50 at 48 h [1]: 900 µg/mL (≈ 2770 µM)
- selectivity ratio at 72 h [2]: 35
- selectivity ratio [3]: 0.7
- IC50 (Hepatovirus A [4]): 180 µg/mL (≈ 555 µM)
- IC50 (Hepatovirus A [5]): 25.7 µg/mL (≈ 79.2 µM)
- selectivity ratio at 1 h [6]: 5
- IC50 (Hepatovirus A [7]): 1290 µg/mL (≈ 3960 µM)

SMILES: O=C(COc1ccc2c(-c3ccccc3)cc(=O)oc2c1)NN1C(=O)c2ccccc2C1=O
- CC50 at 48 h [1]: 951 µg/mL (≈ 2160 µM)
- selectivity ratio at 72 h [2]: 0.7
- selectivity ratio [3]: 9
- IC50 (Hepatovirus A [4]): 13 µg/mL (≈ 29.5 µM)
- IC50 (Hepatovirus A [5]): 1360 µg/mL (≈ 3080 µM)
- selectivity ratio at 1 h [6]: 72
- IC50 (Hepatovirus A [7]): 106 µg/mL (≈ 240 µM)
